Values after ≈ are worked out from the molar mass of the structure shown. Active and inactive are the calls of the source. The rule behind the calls is not given here.
system: Staphylococcus aureus; assay: Antibacterial activity against methicillin-resistant Staphylococcus aureus S17 measured after overnight incubation by broth double-dilution method; type: functional; settings: not given
Procedure, shortened: (§1)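 MIC by broth double-dilution in liquid Mueller-Hinton medium. Values are reported in µg/mL.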

SMILES | MIC [µg/mL]
CCCCCn1sc2ccccc2c1=O | 2 (≈ 9.04 µM)
O=c1c2ccccc2sn1C1CCCCCC1 | 1 (≈ 4.04 µM)

system: Staphylococcus aureus; assay: Antibacterial activity against methicillin-resistant Staphylococcus aureus NRS77 measured after overnight incubation by broth double-dilution method; type: functional; settings: not given; procedure, shortened: as §1

SMILES | MIC [µg/mL]
CCCCCn1sc2ccccc2c1=O | 2 (≈ 9.04 µM)
O=c1c2ccccc2sn1C1CCCCCC1 | 2 (≈ 8.09 µM)

system: Staphylococcus aureus; assay: Antibacterial activity against methicillin-resistant Staphylococcus aureus C16 measured after overnight incubation by broth double-dilution method; type: functional; settings: not given; procedure, shortened: as §1

SMILES | MIC [µg/mL]
CCCCCn1sc2ccccc2c1=O | 7.8 (≈ 35.2 µM)
O=c1c2ccccc2sn1C1CCCCCC1 | 3.9 (≈ 15.8 µM)

system: Staphylococcus aureus; assay: Antibacterial activity against methicillin-resistant Staphylococcus aureus C2 measured after overnight incubation by broth double-dilution method; type: functional; settings: not given; procedure, shortened: as §1

SMILES | MIC [µg/mL]
CCCCCn1sc2ccccc2c1=O | 2 (≈ 9.04 µM)
O=c1c2ccccc2sn1C1CCCCCC1 | 2 (≈ 8.09 µM)

system: Staphylococcus aureus; assay: Antibacterial activity against methicillin-resistant Staphylococcus aureus G6 measured after overnight incubation by broth double-dilution method; type: functional; settings: not given; procedure, shortened: as §1

SMILES | MIC [µg/mL]
CCCCCn1sc2ccccc2c1=O | 2 (≈ 9.04 µM)
O=c1c2ccccc2sn1C1CCCCCC1 | 2 (≈ 8.09 µM)

system: Enterococcus; assay: Antibacterial activity against Vancomycin-resistant Enterococcus measured after overnight incubation by broth double-dilution method; type: functional; settings: not given; procedure, shortened: as §1

SMILES | MIC [µg/mL]
CCCCCn1sc2ccccc2c1=O | 1 (≈ 4.52 µM)
O=c1c2ccccc2sn1C1CCCCCC1 | 2 (≈ 8.09 µM)

system: Mycolicibacterium smegmatis; assay: Antibacterial activity against Mycobacterium smegmatis MC2-155 measured after overnight incubation by broth double-dilution method; type: functional; settings: str. MC2 155; procedure, shortened: as §1

SMILES | MIC [µg/mL]
CCCCCn1sc2ccccc2c1=O | 2 (≈ 9.04 µM)
O=c1c2ccccc2sn1C1CCCCCC1 | 7.8 (≈ 31.5 µM)

system: Staphylococcus aureus; assay: Antibacterial activity against methicillin-sensitive Staphylococcus aureus ATCC 6538 measured after overnight incubation by broth double-dilution method; type: functional; settings: not given; procedure, shortened: as §1

SMILES | MIC [µg/mL]
CCCCCn1sc2ccccc2c1=O | 7.8 (≈ 35.2 µM)
O=c1c2ccccc2sn1C1CCCCCC1 | 7.8 (≈ 31.5 µM)

system: Staphylococcus aureus; assay: Antibacterial activity against methicillin-resistant Staphylococcus aureus G1 measured after overnight incubation by broth double-dilution method; type: functional; settings: not given; procedure, shortened: as §1

SMILES | MIC [µg/mL]
CCCCCn1sc2ccccc2c1=O | 0.5 (≈ 2.26 µM)
O=c1c2ccccc2sn1C1CCCCCC1 | 0.5 (≈ 2.02 µM)

system: Staphylococcus aureus; assay: Antibacterial activity against methicillin-resistant Staphylococcus aureus G12 measured after overnight incubation by broth double-dilution method; type: functional; settings: not given; procedure, shortened: as §1

SMILES | MIC [µg/mL]
CCCCCn1sc2ccccc2c1=O | 2 (≈ 9.04 µM)
O=c1c2ccccc2sn1C1CCCCCC1 | 2 (≈ 8.09 µM)

system: Staphylococcus aureus; assay: Antibacterial activity against methicillin-resistant Staphylococcus aureus USA300 measured after overnight incubation by broth double-dilution method; type: functional; settings: not given; procedure, shortened: as §1

SMILES | MIC [µg/mL]
CCCCCn1sc2ccccc2c1=O | 3.9 (≈ 17.6 µM)
O=c1c2ccccc2sn1C1CCCCCC1 | 15.6 (≈ 63.1 µM)

system: Staphylococcus aureus; assay: Antibacterial activity against methicillin-resistant Staphylococcus aureus BRS3 measured after overnight incubation by broth double-dilution method; type: functional; settings: not given; procedure, shortened: as §1

SMILES | MIC [µg/mL]
CCCCCn1sc2ccccc2c1=O | 3.9 (≈ 17.6 µM)
O=c1c2ccccc2sn1C1CCCCCC1 | 2 (≈ 8.09 µM)

system: Staphylococcus aureus; assay: Antibacterial activity against methicillin-resistant Staphylococcus aureus C1 measured after overnight incubation by broth double-dilution method; type: functional; settings: not given; procedure, shortened: as §1

SMILES | MIC [µg/mL]
CCCCCn1sc2ccccc2c1=O | 2 (≈ 9.04 µM)
O=c1c2ccccc2sn1C1CCCCCC1 | 2 (≈ 8.09 µM)

system: Staphylococcus aureus; assay: Antibacterial activity against methicillin-resistant Staphylococcus aureus S22 using 1 10^6CFU/ml measured after overnight incubation by broth double-dilution method; type: functional; settings: not given

SMILES | Activity
CCCCCn1sc2ccccc2c1=O | Active

system: Staphylococcus aureus; assay: Antibacterial activity against methicillin-sensitive Staphylococcus aureus ATCC 25923 measured after overnight incubation by broth double-dilution method; type: functional; settings: not given; procedure, shortened: as §1

SMILES | MIC [µg/mL]
CCCCCn1sc2ccccc2c1=O | 3.9 (≈ 17.6 µM)
O=c1c2ccccc2sn1C1CCCCCC1 | 3.9 (≈ 15.8 µM)

system: Staphylococcus aureus; assay: Antibacterial activity against methicillin-resistant Staphylococcus aureus S22 measured after overnight incubation by broth double-dilution method; type: functional; settings: not given; procedure, shortened: as §1

SMILES | MIC [µg/mL]
CCCCCn1sc2ccccc2c1=O | 3.9 (≈ 17.6 µM)
O=c1c2ccccc2sn1C1CCCCCC1 | 3.9 (≈ 15.8 µM)

system: Staphylococcus epidermidis; assay: Antibacterial activity against Staphylococcus epidermidis ATCC 35984 measured after overnight incubation by broth double-dilution method; type: functional; settings: RP62A
Procedure, shortened: (§2)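 MIC by broth double-dilution in Mueller-Hinton medium. Re-testing at the time-kill inoculum used 1×10^6 CFU/mL.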

SMILES | MIC [µg/mL]
CCCCCn1sc2ccccc2c1=O | 3.9 (≈ 17.6 µM)
O=c1c2ccccc2sn1C1CCCCCC1 | 2 (≈ 8.09 µM)

system: Enterococcus faecalis; assay: Antibacterial activity against Enterococcus faecalis ATCC 29212 measured after overnight incubation by broth double-dilution method; type: functional; settings: not given; procedure, shortened: as §2

SMILES | MIC [µg/mL]
CCCCCn1sc2ccccc2c1=O | 7.8 (≈ 35.2 µM)
O=c1c2ccccc2sn1C1CCCCCC1 | > 125

system: Staphylococcus aureus; assay: Antibacterial activity against methicillin-resistant Staphylococcus aureus C19 measured after overnight incubation by broth double-dilution method; type: functional; settings: not given; procedure, shortened: as §1

SMILES | MIC [µg/mL]
CCCCCn1sc2ccccc2c1=O | 1 (≈ 4.52 µM)
O=c1c2ccccc2sn1C1CCCCCC1 | 1 (≈ 4.04 µM)

system: Staphylococcus aureus; assay: Antibacterial activity against methicillin-resistant Staphylococcus aureus USA600 measured after overnight incubation by broth double-dilution method; type: functional; settings: not given; procedure, shortened: as §1

SMILES | MIC [µg/mL]
CCCCCn1sc2ccccc2c1=O | 3.9 (≈ 17.6 µM)
O=c1c2ccccc2sn1C1CCCCCC1 | 7.8 (≈ 31.5 µM)

system: Staphylococcus aureus; assay: Antibacterial activity against methicillin-resistant Staphylococcus aureus C7 measured after overnight incubation by broth double-dilution method; type: functional; settings: not given; procedure, shortened: as §1

SMILES | MIC [µg/mL]
CCCCCn1sc2ccccc2c1=O | 2 (≈ 9.04 µM)
O=c1c2ccccc2sn1C1CCCCCC1 | 3.9 (≈ 15.8 µM)

system: Staphylococcus aureus; assay: Antibacterial activity against methicillin-resistant Staphylococcus aureus NRS51 measured after overnight incubation by broth double-dilution method; type: functional; settings: not given; procedure, shortened: as §1

SMILES | MIC [µg/mL]
CCCCCn1sc2ccccc2c1=O | 3.9 (≈ 17.6 µM)
O=c1c2ccccc2sn1C1CCCCCC1 | 3.9 (≈ 15.8 µM)

system: Staphylococcus aureus; assay: Antibacterial activity against methicillin-resistant Staphylococcus aureus S24 measured after overnight incubation by broth double-dilution method; type: functional; settings: not given; procedure, shortened: as §1

SMILES | MIC [µg/mL]
CCCCCn1sc2ccccc2c1=O | 3.9 (≈ 17.6 µM)
O=c1c2ccccc2sn1C1CCCCCC1 | 3.9 (≈ 15.8 µM)

system: Listeria monocytogenes; assay: Antibacterial activity against Listeria monocytogenes ATCC 19115 measured after overnight incubation by broth double-dilution method; type: functional; settings: not given; procedure, shortened: as §2

SMILES | MIC [µg/mL]
CCCCCn1sc2ccccc2c1=O | 3.9 (≈ 17.6 µM)
O=c1c2ccccc2sn1C1CCCCCC1 | 3.9 (≈ 15.8 µM)

system: Staphylococcus aureus; assay: Antibacterial activity against methicillin-resistant Staphylococcus aureus USA100 measured after overnight incubation by broth double-dilution method; type: functional; settings: not given; procedure, shortened: as §1

SMILES | MIC [µg/mL]
CCCCCn1sc2ccccc2c1=O | 3.9 (≈ 17.6 µM)
O=c1c2ccccc2sn1C1CCCCCC1 | 3.9 (≈ 15.8 µM)

system: Staphylococcus aureus; assay: Antibacterial activity against methicillin-sensitive Staphylococcus aureus ATCC 29213 measured after overnight incubation by broth double-dilution method; type: functional; settings: not given; procedure, shortened: as §1

SMILES | MIC [µg/mL]
CCCCCn1sc2ccccc2c1=O | 3.9 (≈ 17.6 µM)
O=c1c2ccccc2sn1C1CCCCCC1 | 3.9 (≈ 15.8 µM)

system: Staphylococcus aureus; assay: Antibacterial activity against methicillin-resistant Staphylococcus aureus 1 measured after overnight incubation by broth double-dilution method; type: functional; settings: not given; procedure, shortened: as §1

SMILES | MIC [µg/mL]
CCCCCn1sc2ccccc2c1=O | 0.5 (≈ 2.26 µM)
O=c1c2ccccc2sn1C1CCCCCC1 | 2 (≈ 8.09 µM)

system: Staphylococcus aureus; assay: Antibacterial activity against methicillin-resistant Staphylococcus aureus C14 measured after overnight incubation by broth double-dilution method; type: functional; settings: not given; procedure, shortened: as §1

SMILES | MIC [µg/mL]
CCCCCn1sc2ccccc2c1=O | 3.9 (≈ 17.6 µM)
O=c1c2ccccc2sn1C1CCCCCC1 | 2 (≈ 8.09 µM)

system: Staphylococcus aureus; assay: Antibacterial activity against methicillin-resistant Staphylococcus aureus ATCC 33591 measured after overnight incubation by broth double-dilution method; type: functional; settings: not given; procedure, shortened: as §1

SMILES | MIC [µg/mL]
CCCCCn1sc2ccccc2c1=O | 1 (≈ 4.52 µM)
O=c1c2ccccc2sn1C1CCCCCC1 | 1 (≈ 4.04 µM)

system: Staphylococcus aureus; assay: Antibacterial activity against methicillin-resistant Staphylococcus aureus G14 measured after overnight incubation by broth double-dilution method; type: functional; settings: not given; procedure, shortened: as §1

SMILES | MIC [µg/mL]
CCCCCn1sc2ccccc2c1=O | 2 (≈ 9.04 µM)
O=c1c2ccccc2sn1C1CCCCCC1 | 3.9 (≈ 15.8 µM)

system: Staphylococcus aureus; assay: Antibacterial activity against methicillin-resistant Staphylococcus aureus USA200 measured after overnight incubation by broth double-dilution method; type: functional; settings: not given; procedure, shortened: as §1

SMILES | MIC [µg/mL]
CCCCCn1sc2ccccc2c1=O | 3.9 (≈ 17.6 µM)
O=c1c2ccccc2sn1C1CCCCCC1 | 7.8 (≈ 31.5 µM)

system: Staphylococcus aureus; assay: Antibacterial activity against methicillin-resistant Staphylococcus aureus S14 measured after overnight incubation by broth double-dilution method; type: functional; settings: not given; procedure, shortened: as §1

SMILES | MIC [µg/mL]
CCCCCn1sc2ccccc2c1=O | ≤ 0.25
O=c1c2ccccc2sn1C1CCCCCC1 | 0.5 (≈ 2.02 µM)

system: Staphylococcus aureus; assay: Antibacterial activity against methicillin-resistant Staphylococcus aureus 2 measured after overnight incubation by broth double-dilution method; type: functional; settings: not given; procedure, shortened: as §1

SMILES | MIC [µg/mL]
CCCCCn1sc2ccccc2c1=O | 2 (≈ 9.04 µM)
O=c1c2ccccc2sn1C1CCCCCC1 | 3.9 (≈ 15.8 µM)

system: Enterococcus faecium; assay: Antibacterial activity against Enterococcus faecium BM4105-RF measured after overnight incubation by broth double-dilution method; type: functional; settings: not given; procedure, shortened: as §1

SMILES | MIC [µg/mL]
CCCCCn1sc2ccccc2c1=O | 15.6 (≈ 70.5 µM)
O=c1c2ccccc2sn1C1CCCCCC1 | 7.8 (≈ 31.5 µM)

system: Staphylococcus aureus; assay: Antibacterial activity against methicillin-resistant Staphylococcus aureus NRS4 measured after overnight incubation by broth double-dilution method; type: functional; settings: not given; procedure, shortened: as §1

SMILES | MIC [µg/mL]
CCCCCn1sc2ccccc2c1=O | 2 (≈ 9.04 µM)
O=c1c2ccccc2sn1C1CCCCCC1 | 2 (≈ 8.09 µM)

system: Enterococcus faecalis; assay: Antibacterial activity against Enterococcus faecalis ATCC 49533 measured after overnight incubation by broth double-dilution method; type: functional; settings: not given; procedure, shortened: as §2

SMILES | MIC [µg/mL]
CCCCCn1sc2ccccc2c1=O | > 125
O=c1c2ccccc2sn1C1CCCCCC1 | > 125

Source: ChEMBL document CHEMBL3864121, “Development of ebsulfur analogues as potent antibacterials against methicillin-resistant Staphylococcus aureus” (Bioorg Med Chem, 2016)
